Sampled rows, rich in hits. Any-hit rate of the full collection: about 2.1%.
APJ agonist: APJ receptor agonism; P35414; CHO-K1 APJ PathHunter beta-arrestin, luminescence; 0% DMSO wells, 100% apelin; activation, % at 20 µM; 330,000 compounds, 0.11% hits;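 active means activation more than six SD over the plate average, tested at 20 µM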;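 further: 0% = DMSO alone and 100% = apelin-13 at 10 nM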
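Test system: CHO-K1 APJ beta-arrestin complementation cell line | Compound: Single test compound dose, 20 µM final, 1% DMSO | Incubation: Compound 90 min 25 °C, reagent 1 h | Measured by: beta-gal luminescence | Read-out basis: APJ–arrestin association signal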
EBI2 antag: EBI2 (human) antagonism; P32249; EBI2 beta-arrestin recruitment, luminescence, 7a,25-OHC stimulated; inhibition, % at 5 µM; 360,000 compounds, 0.81% hits; in the data active means inhibition above about 38%;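 further: enzyme fragment complementation signal reports receptor beta-arrestin coupling in cells; 0% = agonist plus DMSO wells and 100% = wells without agonist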
Target sequence (P32249 whole entry, looked up, the tested form may be a part): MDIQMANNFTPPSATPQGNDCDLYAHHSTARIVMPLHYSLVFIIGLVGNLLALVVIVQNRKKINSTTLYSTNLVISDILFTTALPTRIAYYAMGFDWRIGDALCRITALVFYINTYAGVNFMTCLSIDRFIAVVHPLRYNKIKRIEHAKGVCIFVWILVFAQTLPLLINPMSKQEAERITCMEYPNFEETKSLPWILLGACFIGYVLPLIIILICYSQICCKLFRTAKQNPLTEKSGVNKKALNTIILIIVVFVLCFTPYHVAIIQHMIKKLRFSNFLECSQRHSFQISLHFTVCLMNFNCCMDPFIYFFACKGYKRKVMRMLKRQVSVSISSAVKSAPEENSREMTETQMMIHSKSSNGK
CCR6 antag: CCR6 (human) receptor antagonism; P51684; CHO-K1 CCR6 PathHunter beta-arrestin, luminescence, CCL20-stimulated; inhibition, % at 20 µM; 340,000 compounds, 0.49% hits;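 active means compounds whose inhibition of the agonist-driven luminescence signal at 20 µM reaches about 50%, limit read from the data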;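 further: cells stimulated with CCL20 at 14 nM final; plate controls were DMSO with CCL20 for no effect and DMSO without agonist for full effect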
CXCR6 block: CXCR6 (human) receptor inhibition; O00574; CHO-K1 PathHunter CXCR6 beta-arrestin, luminescence; inhibition, % at 20 µM; 360,000 compounds, 0.36% hits; in the data active means inhibition above about 34%, passing the limit was not always enough;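 further: antagonist mode with CXCL16 agonist at 10 nM final; 0% = 10 nM CXCL16 with DMSO and 100% = unstimulated wells without agonist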
Target sequence (O00574 whole entry, looked up): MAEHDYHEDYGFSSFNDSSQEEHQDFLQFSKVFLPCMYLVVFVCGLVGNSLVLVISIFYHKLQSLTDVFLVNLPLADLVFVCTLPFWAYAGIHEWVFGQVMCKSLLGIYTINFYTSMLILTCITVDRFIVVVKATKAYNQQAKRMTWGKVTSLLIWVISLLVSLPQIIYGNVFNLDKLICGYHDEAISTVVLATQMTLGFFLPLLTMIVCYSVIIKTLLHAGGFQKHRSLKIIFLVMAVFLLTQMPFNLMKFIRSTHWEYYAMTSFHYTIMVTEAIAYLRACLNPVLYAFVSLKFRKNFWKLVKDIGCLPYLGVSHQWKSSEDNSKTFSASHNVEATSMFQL
m5-HT2A agonist: agonists of mouse serotonin 5-HT2A receptor (HTR2A); CHO-K1 mHTR2A beta-arrestin complementation, luminescence; percent of 30 µM serotonin response; activation, % at 7.6 µM; P35363; 360,000 compounds, 0.66% hits;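 active means activation above a run cutoff, the mean activation of all tested compounds plus 3 SD, cut at about 14% in these data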;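 further: 0% = plate median of compound wells and 100% = 30 µM serotonin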
APJ antag: antagonists of human APJ apelin receptor | AID 2521 | 330,000 compounds, 0.32% hits | inhibition, % at 20 µM | CHO-K1 APJ beta-arrestin complementation, luminescence;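 active means inhibition above about 40% at 20 µM, limit read from the data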;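 further: cells challenged with 10 nM apelin-13 agonist together with compound; plate controls were apelin-13 plus DMSO wells for no effect and DMSO wells lacking apelin-13 for full effect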
EBI2 conf: EBI2 (human) antagonism, single concentration confirmation; shares compounds with EBI2 antag; AID 651997; inhibition, % at 5 µM; 2,400 compounds, 29% hits; EBI2 beta-arrestin luminescence, 7a,25-OHC antagonism;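 active means inhibition of at least 50%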
EBI2 agonist: activates EBI2, counter-screen for EBI2 antagonists; shares compounds with EBI2 antag; EBI2-expressing cells, agonist mode, luminescence, 60 min; 0% vehicle, 100% 7α,25-dihydroxycholesterol control; activation, % at 5 µM; 2,400 tested, under 10 active; AID 652000;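 active means activation of at least 50%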
bGal cs: counter-screen for EBI2 antagonists: E. coli beta-galactosidase inhibition; shares compounds with EBI2 antag; purified beta-galactosidase, luminescent Galacton Star, 15 min; inhibition, % at 5 µM; 2,400 compounds, 1% hits;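 active means replicate-average signal at least 3 plate SD below neutral wells, shown as high inhibition, flagging enzyme-inhibiting false positives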;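 further: 0% = DMSO wells with enzyme and 100% = wells lacking enzyme; higher means stronger loss of beta-gal luminescence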
An asterisk follows results filed as active; . = no result shown.

SMILES | APJ agonist | EBI2 antag | CCR6 antag | CXCR6 block | m5-HT2A agonist | APJ antag | EBI2 conf | EBI2 agonist | bGal cs
COc1ccc(-n2c(Cc3cccn3C)nnc2SCC(=O)Nc2cccc(C)c2C)cc1 | -3.2 | 49.4* | 4.7 | 5.0 | -0.7 | 7.4 | 24.7 | -1.8 | -7.8
CCOc1ccc(Cl)cc1-c1cc(C(=O)NCCOC)[nH]n1 | . | -3.4 | . | 3.6 | -0.3 | . | . | . | .
C[C@@H]1CN([C@@H](C)CO)C(=O)CCCn2cc(nn2)CO[C@H]1CN(C)S(=O)(=O)c1ccc2c(c1)OCCCO2 | . | 0.4 | . | -7.0 | 8.8 | . | . | . | .
COCc1cc(C)nc(OCC(=O)N/N=C/c2ccc(OC)c(OC)c2)c1C#N | 0.1 | -0.8 | 8.6 | 4.0 | 12.1 | 5.1 | . | . | .
Cc1ccc(C2=NS(=O)(=O)N(C)C(C(=O)NC(C)c3ccccc3)=C2)cc1 (configuration not stated) | -2.3 | 39.5* | 20.2 | 4.1 | -4.4 | 8.9 | 19.0 | 1.4 | 5.5
COc1ccc(-n2c(Cc3cccn3C)nnc2SCC(=O)Nc2ccc(C)c(Cl)c2)cc1 | -4.2 | 46.8* | 20.3 | -11.0 | -1.2 | 0.6 | 22.8 | -0.9 | 11.1
CN1CCN(c2ccc(NC(=O)COc3ccccc3)cc2Cl)CC1 | 5.1 | 1.1 | 2.3 | -5.1 | -6.4 | -21.0 | . | . | .
Cc1ccc(NC2CCCN(C(=O)c3cccc(-c4ncc[nH]4)c3)C2)cc1C (configuration not stated) | -2.0 | 1.5 | -7.4 | -7.3 | -12.3 | 16.9 | . | . | .
Cc1cc(Cl)ccc1OCC(=O)N1CCCCC1 | -8.6 | 8.0 | 0.4 | 0.8 | -2.5 | 12.7 | . | . | .
CC1CCN(CCCNC(=O)C2CCN(S(=O)(=O)N3CCCCC3)CC2)CC1 | -1.4 | -9.4 | -2.3 | -11.9 | 0.8 | 7.9 | . | . | .
COc1cccc(-c2cc(C(=O)N3CCN(Cc4ccccc4)CC3)no2)c1 | -5.7 | 51.1* | -7.7 | -0.9 | -5.3 | -12.4 | 28.8 | -0.4 | -8.0
COc1ccc(N2CCN(C(=O)NC3CC(=O)N(c4ccc(OC)cc4)C3)CC2)cc1 (configuration not stated) | -5.7 | 46.0* | 2.8 | 2.0 | -0.8 | -1.3 | 18.9 | -0.8 | 3.7
O=C(c1cc(=O)c2cc(Cl)ccc2o1)N1CCN(Cc2ccccc2)CC1 | -3.9 | 93.0* | -2.2 | 6.6 | 8.8 | 10.8 | 91.7* | -0.1 | 3.9
CCc1cccc2c1NC(=O)C21N2CCCC2C(C(=O)c2ccc3ccccc3c2)C12C(=O)Nc1ccccc12 (configuration not stated) | -4.1 | 55.5* | 1.0 | 4.5 | 5.8 | -4.3 | 22.9 | -0.1 | 9.4
CCCCN(C)C(=O)c1cc2cc3ccc(OC)cc3nc2o1 | -2.7 | -1.5 | 11.3 | 12.6 | 0.6 | -1.5 | . | . | .
Cc1ccc2cc3cc(C(=O)N4CCN(C(=O)c5ccco5)CC4)sc3nc2c1 | -1.5 | 63.3* | -11.8 | 1.9 | -5.7 | 6.6 | 30.2 | -1.1 | -6.9
COc1ccc(C(C)=O)cc1COC(=O)c1cc(=O)c2ccccc2o1 | -2.1 | -8.8 | 10.7 | 0.8 | -3.4 | 12.3 | . | . | .
Cc1ccc2oc(C(=O)N3CCC(O)(c4ccccc4)CC3)c(C)c2c1 | 1.1 | 84.3* | 10.8 | 4.5 | -2.3 | -15.8 | 77.8* | 0.6 | 3.3
COc1ccc(N2CCN(C(=O)c3cc(=O)c4cc(Cl)ccc4o3)CC2)cc1 | -4.0 | 96.0* | 6.8 | -11.8 | 2.3 | 5.5 | 92.7* | -0.8 | -20.9
Cc1cc(C)c(C#N)c(SCC(=O)Nc2cc(C)on2)n1 | -0.7 | -16.8 | -3.1 | -2.3 | -3.7 | -0.6 | . | . | .
Cc1ccc(NC(=O)c2cccc(-n3cnnn3)c2)cc1Cl | -0.3 | -0.1 | 4.0 | -7.0 | -7.7 | -5.8 | . | . | .
C#CCN(C[C@@H]1[C@@H](OC(=O)NCCCCCC)[C@@H](OC(=O)NCCCCCC)Cn2c(=O)ccc(=O)n21)S(=O)(=O)c1ccc(C)cc1 | . | 37.8 | . | -0.3 | 8.7 | . | . | . | .
COc1ccc(NC(=O)Cn2nnc(C(=O)NCc3cccc(OC)c3)c2N)cc1 | 8.5 | -5.6 | -1.1 | -2.1 | 1.8 | 12.2 | . | . | .
COc1ccc(NC(=O)c2ccc(NS(=O)(=O)c3c(C)noc3C)cc2)cc1OC | -4.2 | -1.9 | 8.6 | 4.0 | -0.5 | 14.8 | . | . | .
CCN(C(=O)COC(=O)c1cc(Cl)ccc1OC)c1c(N)n(Cc2ccccc2)c(=O)[nH]c1=O | -3.5 | -5.9 | -1.6 | -1.8 | 2.2 | 14.4 | . | . | .
SMILES | APJ agonist | EBI2 antag | CCR6 antag | CXCR6 block | m5-HT2A agonist | APJ antag | EBI2 conf | EBI2 agonist | bGal cs
CN(Cc1ccncn1)C(=O)C1CCC(=O)N(Cc2cccc(C(F)(F)F)c2)C1 (configuration not stated) | -0.2 | -3.6 | -7.1 | 7.9 | -1.2 | 19.1 | . | . | .
Cc1cc(SCC(=O)N2c3ccccc3NC(=O)CC2C)nc2ccccc12 (configuration not stated) | . | -2.5 | . | -0.4 | 6.7 | . | . | . | .
CCOc1ccc(NCC(=O)N/N=C/C=C/c2ccccc2)cc1 | -1.4 | 7.1 | 11.2 | -0.9 | 2.4 | 3.9 | . | . | .
COc1ccc(OC)c(C(=O)NC2CC(C)(C)Cc3c2cnn3-c2ccccc2)c1 (configuration not stated) | -2.9 | 7.6 | 21.8 | 1.5 | -1.2 | -4.7 | . | . | .
COc1ccccc1CNc1nc(NC(C)C)nc2cc(-c3ccccc3)sc12 | . | 49.6* | . | 3.3 | -8.2 | . | 50.3* | -1.6 | -8.3
COc1ccc(-n2c(COc3ccccc3)nnc2SCC(N)=O)cc1 | -1.0 | 48.9* | -7.4 | -5.4 | -6.9 | -2.9 | 3.5 | -1.4 | -10.9
O=C(Cn1ccc(C(F)(F)F)n1)NNC(=O)c1cccnc1 | 6.1 | -7.7 | -4.1 | -3.7 | 3.5 | 0.3 | . | . | .
O=C(c1ccc(-c2ccccc2)cc1)N1CCN(C(=O)c2ccco2)CC1 | -3.4 | 71.5* | 5.3 | -0.9 | -0.9 | 8.5 | 34.6 | 1.6 | 7.0
CNc1ccc(C(=O)N2CCN(S(=O)(=O)c3ccc4c(c3)OCCCO4)CC2)cc1[N+](=O)[O-] | -2.9 | 47.5* | 17.2 | 6.8 | 3.3 | 29.6 | 29.2 | 1.2 | 7.7
CC(C)Cn1c(N)c(C(=O)COC(=O)Cc2cccc(C(F)(F)F)c2)c(=O)n(C)c1=O | 9.0 | -8.3 | 20.7 | -9.4 | -4.1 | 4.4 | . | . | .
